Common to all, as to format: functional, organism-based
The species named for experiment [1] is Rattus norvegicus. The experiment can be described thus: Inhibitory concentration for lipid peroxidation in rat. In outline: (§1)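 TBARS assay in rat brain homogenate (5 mg protein/mL). Compound was preincubated with homogenate 20 min at 37 °C with shaking, then peroxidation was started with 0.02 mM FeCl2 and 0.25 mM ascorbic acid for 30 min at 37 °C. The reaction was stopped with perchloric acid and centrifuged. Supernatant was reacted with 0.5% TBA at 80 °C for 1 h and A532 read against a 1,1,3,3-tetraethoxypropane standard.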

The species entered for experiment [2] is Bos taurus. As to the kind of experiment: Inhibitory concentration against bovine serum albumin glycation; Not active from 3.80 nM to 1.00 mM.
For experiment [3], the species on record is Bos taurus. The experiment can be described thus: Inhibitory concentration against bovine serum albumin glycation was determined.
The species entered for experiment [4] is Rattus norvegicus. As to the kind of experiment: Inhibitory concentration against lipid peroxidation in rat. In outline:
as §1

As usually defined, the IC50 is the concentration that inhibits the measured activity by half. A higher IC50 goes with weaker potency.

Regarding `COC1=C(OC)C(=O)C(C(=O)NCCc2ccccc2)=C(C)C1=O`, in the experiment listed under Rattus norvegicus [1], the IC50 was 29.2 µM. Turning to `Cc1c(C)c2c(c(C)c1O)CC[C@@](C)(CCC[C@H](C)CCC[C@H](C)CCCC(C)C)O2` [ALPHA-TOCOPHEROL], the IC50 result in the experiment listed under Bos taurus [2] is “Not Active”. For `CC1=C(Br)C(=O)c2ccccc2C1=O`, the IC50 was 144 µM in the experiment listed under Bos taurus [3] and 1.1 µM in the experiment filed under Rattus norvegicus [4]. The compound `CC1=CC(=O)c2ccccc2C1=O` [MENADIONE] came in with a 50% inhibitory concentration (IC50) in the experiment filed under Rattus norvegicus [4] of 12.2 µM.

In the case of `CC1=C(Cl)C(=O)c2ccccc2C1=O`, the IC50 is 199 µM in the experiment filed under Bos taurus [3] and 1.41 µM in the experiment listed under Rattus norvegicus [4]. For `COC1=C(OC)C(=O)C(c2ccccc2)=C(C)C1=O` the same measures were 218 µM and 39.4 µM.
